Reference: ChEMBL document CHEMBL2417474, “Synthesis, antiproliferative and anti-inflammatory activities of some novel 6-aryl-2-(p-(methanesulfonyl)phenyl)-4,5-dihydropyridazi-3(2H)-ones” (Eur J Med Chem, 2013)

How the values were obtained:
Format in all cases: functional
BT-549 = assay: Growth inhibition of human BT549 cells assessed as cell growth at 10 uM after 48 hrs by sulforhodamine B assay; settings: BT-549, 48 h, read-out: Activity
MDA-MB-231 [1] = assay: Growth inhibition of human MDA-MB-231 cells assessed as cell growth at 10 uM after 48 hrs by sulforhodamine B assay; settings: MDA-MB-231, 48 h, read-out: Activity
786-0 = assay: Growth inhibition of human 786-0 cells assessed as cell growth at 10 uM after 48 hrs by sulforhodamine B assay; settings: 786-0, 48 h, read-out: Activity
OVCAR-8 = assay: Growth inhibition of human OVCAR8 cells assessed as cell growth at 10 uM after 48 hrs by sulforhodamine B assay; settings: OVCAR-8, 48 h, read-out: Activity
OVCAR-4 = assay: Growth inhibition of human OVCAR4 cells assessed as cell growth at 10 uM after 48 hrs by sulforhodamine B assay; settings: OVCAR-4, 48 h, read-out: Activity
OVCAR-3 = assay: Growth inhibition of human OVCAR3 cells assessed as cell growth at 10 uM after 48 hrs by sulforhodamine B assay; settings: OVCAR-3, 48 h, read-out: Activity
SW-620 [2] = assay: Growth inhibition of human SW620 cells assessed as cell growth at 10 uM after 48 hrs by sulforhodamine B assay; settings: SW-620, 48 h, read-out: Activity
Summary of the method: (§1)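 Single-dose NCI screen. Tumor lines were cultured in medium with 5% fetal calf serum and 2 mM L-glutamine, preincubated 24 h, then given compound in DMSO. After 48 h continuous exposure, cell growth was estimated by sulforhodamine B protein assay.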

KM12 [3] = assay: Growth inhibition of human KM12 cells assessed as cell growth at 10 uM after 48 hrs by sulforhodamine B assay; settings: KM12, 48 h, read-out: Activity
NCI-H226 [4] = assay: Growth inhibition of human NCI-H226 cells assessed as cell growth at 10 uM after 48 hrs by sulforhodamine B assay; settings: NCI-H226, 48 h, read-out: Activity
HOP-92 = assay: Growth inhibition of human HOP92 cells assessed as cell growth at 10 uM after 48 hrs by sulforhodamine B assay; settings: HOP-92, 48 h, read-out: Activity
SR [5] = assay: Growth inhibition of human SR cells assessed as cell growth at 10 uM after 48 hrs by sulforhodamine B assay; settings: read-out: Activity; summary of the method: as §1
MOLT-4 [6] = assay: Growth inhibition of human MOLT4 cells assessed as cell growth at 10 uM after 48 hrs by sulforhodamine B assay; settings: MOLT-4, 48 h, read-out: Activity
T47D = assay: Growth inhibition of human T47D cells after 48 hrs by sulforhodamine B assay
Summary of the method: (§2)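 NCI 60-line panel. Cells were grown in medium with 5% fetal calf serum and 2 mM L-glutamine and preincubated 24 h in plates. Compound in DMSO was added at 10^-4 to 10^-8 M (five 10-fold levels), with continuous exposure for 48 h. Growth was read by SRB protein staining. GI50 is the concentration giving 50% reduction in net protein increase versus control cells.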

[7] = Growth inhibition of human Hs 578T cells after 48 hrs by sulforhodamine B assay
Summary of the method: (§3)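 NCI 60-cell-line panel grown in RPMI-type medium with 5% fetal calf serum and 2 mM L-glutamine. Cells preincubated 24 h, then exposed continuously for 48 h to compound in DMSO at 10^-4 to 10^-8 M (five 10-fold levels). Growth read by SRB protein stain. GI50 is the concentration giving a 50% reduction in net protein increase relative to control cells.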

MDA-MB-231 [8] = assay: Growth inhibition of human MDA-MB-231 cells after 48 hrs by sulforhodamine B assay; settings: MDA-MB-231, 48 h; summary of the method: as §3
DU-145 = assay: Growth inhibition of human DU145 cells after 48 hrs by sulforhodamine B assay; settings: DU-145, 48 h; summary of the method: as §3
MCF7 = assay: Growth inhibition of human MCF7 cells after 48 hrs by sulforhodamine B assay; settings: MCF7, 48 h; summary of the method: as §3
UO-31 = assay: Growth inhibition of human UO31 cells after 48 hrs by sulforhodamine B assay; settings: UO-31, 48 h; summary of the method: as §2
OVCAR-5 = assay: Growth inhibition of human OVCAR5 cells after 48 hrs by sulforhodamine B assay; settings: OVCAR-5, 48 h
Summary of the method: (§4)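 NCI 60-cell-line panel. Cells were grown in medium with 5% fetal calf serum and 2 mM L-glutamine, then preincubated 24 h in plates. Compounds were added from DMSO at five 10-fold concentrations from 100 to 0.01 µM and left on cells continuously for 48 h. Cell growth was read by sulforhodamine B protein stain. GI50 is the concentration that halves net protein increase relative to control cells.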

UACC-62 = assay: Growth inhibition of human UACC62 cells after 48 hrs by sulforhodamine B assay; settings: UACC-62, 48 h; summary of the method: as §2
SK-MEL-28 = assay: Growth inhibition of human SK-MEL-28 cells after 48 hrs by sulforhodamine B assay; settings: SK-MEL-28, 48 h; summary of the method: as §4
MDA-MB-435 = assay: Growth inhibition of human MDA-MB-435 cells after 48 hrs by sulforhodamine B assay; settings: MDA-MB-435, 48 h; summary of the method: as §4
U-251 = assay: Growth inhibition of human U251 cells after 48 hrs by sulforhodamine B assay; settings: U-251, 48 h; summary of the method: as §2
SW-620 [9] = assay: Growth inhibition of human SW620 cells after 48 hrs by sulforhodamine B assay; settings: SW-620, 48 h; summary of the method: as §2
KM12 [10] = assay: Growth inhibition of human KM12 cells after 48 hrs by sulforhodamine B assay; settings: KM12, 48 h; summary of the method: as §3
NCI-H522 = assay: Growth inhibition of human NCI-H522 cells after 48 hrs by sulforhodamine B assay; settings: NCI-H522, 48 h; summary of the method: as §4
NCI-H226 [11] = assay: Growth inhibition of human NCI-H226 cells after 48 hrs by sulforhodamine B assay; settings: NCI-H226, 48 h; summary of the method: as §4
NCI-H23 = assay: Growth inhibition of human NCI-H23 cells after 48 hrs by sulforhodamine B assay; settings: NCI-H23, 48 h; summary of the method: as §4
SR [12] = assay: Growth inhibition of human SR cells after 48 hrs by sulforhodamine B assay; summary of the method: as §4
MOLT-4 [13] = assay: Growth inhibition of human MOLT4 cells after 48 hrs by sulforhodamine B assay; settings: MOLT-4, 48 h; summary of the method: as §4
[14] = read-out: LC50 (the source's name)

## CCc1ccc(C2=NN(c3ccc(S(C)(=O)=O)cc3)C(=O)CC2)cc1
BT-549
  growth at 10 µM: 21.9%
MDA-MB-231 [1]
  growth at 10 µM: 55.5%
786-0
  growth at 10 µM: 36.5%
OVCAR-8
  growth at 10 µM: 39.1%
OVCAR-4
  growth at 10 µM: 76.2%
OVCAR-3
  growth at 10 µM: -13.6%
SW-620 [2]
  growth at 10 µM: 12.4%
KM12 [3]
  growth at 10 µM: 17.3%
NCI-H226 [4]
  growth at 10 µM: 69.1%
HOP-92
  growth at 10 µM: 68.6%
SR [5]
  growth at 10 µM: 4.42%
MOLT-4 [6]
  growth at 10 µM: 15.3%
T47D
  GI50: 4.4 µM
  LC50: > 100 µM
  TGI: 93.3 µM
[7]
  GI50: 0.83 µM
  LC50 (concentration giving 50% net cell kill): > 100 µM
  TGI: 6.89 µM
MDA-MB-231 [8]
  GI50: 3.46 µM
  LC50: > 100 µM
  TGI: > 100 µM
DU-145
  GI50: 5.66 µM
  TGI: > 100 µM
DU-145; [14]
  CC50: > 100 µM
MCF7
  GI50: 3.13 µM
  LC50 (concentration killing 50% of cells): > 100 µM
  TGI: > 100 µM
UO-31
  GI50: 5.23 µM
  LC50 (concentration killing 50% of cells): > 100 µM
  TGI: > 100 µM
OVCAR-5
  GI50: 8.51 µM
  TGI: > 100 µM
OVCAR-5; [14]
  CC50: > 100 µM
UACC-62
  GI50: 0.78 µM
  LC50 (50% net cell kill concentration): > 100 µM
  TGI: > 100 µM
SK-MEL-28
  GI50: 1.84 µM
  TGI: > 100 µM
SK-MEL-28; [14]
  CC50: > 100 µM
MDA-MB-435
  GI50: 0.22 µM
  LC50 (concentration killing 50% of starting cells): > 100 µM
  TGI: 0.74 µM
U-251
  GI50: 1.91 µM
  TGI: > 100 µM
U-251; [14]
  CC50: > 100 µM
SW-620 [9]
  GI50: 43.1 µM
  TGI: > 100 µM
SW-620 [9]; [14]
  CC50: > 100 µM
KM12 [10]
  GI50: 0.93 µM
  LC50: > 100 µM
  TGI: > 100 µM
NCI-H522
  GI50: 0.33 µM
  LC50 (concentration killing 50% of starting cells): > 100 µM
  TGI: 8.37 µM
NCI-H226 [11]
  GI50: 0.2 µM
  TGI: > 100 µM
NCI-H226 [11]; [14]
  CC50: > 100 µM
NCI-H23
  GI50: 3.19 µM
  TGI: > 100 µM
NCI-H23; [14]
  CC50: > 100 µM
SR [12]
  GI50: 5.65 µM
  LC50: > 100 µM
  TGI: 40.3 µM
MOLT-4 [13]
  GI50: 3.52 µM
  LC50: > 100 µM
  TGI: 6.75 µM

## O=c1[nH]cc(F)c(=O)[nH]1 [FLUOROURACIL]
T47D
  GI50: 8.12 µM
[7]
  GI50: 9.77 µM
MDA-MB-231 [8]
  GI50: 6.6 µM
DU-145
  GI50: 0.36 µM
MCF7
  GI50: 0.07 µM
UO-31
  GI50: 1.42 µM
OVCAR-5
  GI50: 10.9 µM
UACC-62
  GI50: 0.52 µM
SK-MEL-28
  GI50: 1.03 µM
MDA-MB-435
  GI50: 0.07 µM
U-251
  GI50: 0.9 µM
SW-620 [9]
  GI50: 0.92 µM
KM12 [10]
  GI50: 0.21 µM
NCI-H522
  GI50: 7.27 µM
NCI-H226 [11]
  GI50: 54.7 µM
NCI-H23
  GI50: 0.33 µM
SR [12]
  GI50: 0.02 µM
MOLT-4 [13]
  GI50: 0.35 µM
